Measured values taken from ChEMBL document CHEMBL2176950, “A frozen analogue approach to aminopyridinylimidazoles leading to novel and promising p38 MAP kinase inhibitors” (J Med Chem, 2012).
The source made the active and inactive calls. The calls are words filed in the database; no cut-off is given here.

Tests used:
[1] = biological target: T1, Mitogen-activated protein kinase 14 (Homo sapiens, UniProt Q16539); assay: Ratio of SB203580 IC50 to compound IC50 for inhibition of p38alpha MAPK
Summary of the method: (§1)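 p38 MAPK activity assay run by a previously published protocol. IC50 given as mean with SEM from three experiments. The activity coefficient is the IC50 of the SB203580 reference divided by the IC50 of the test compound.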

[2] = biological target: T1, Mitogen-activated protein kinase 14; assay: Inhibition of p38alpha MAPK; summary of the method: as §1
[3] = biological target: T2, Serine/threonine-protein kinase 36 (Homo sapiens) (UniProt Q9NRP7); assay: Inhibition of STK36 assessed as residual activity at 1000 nM
T2 sequence (whole entry): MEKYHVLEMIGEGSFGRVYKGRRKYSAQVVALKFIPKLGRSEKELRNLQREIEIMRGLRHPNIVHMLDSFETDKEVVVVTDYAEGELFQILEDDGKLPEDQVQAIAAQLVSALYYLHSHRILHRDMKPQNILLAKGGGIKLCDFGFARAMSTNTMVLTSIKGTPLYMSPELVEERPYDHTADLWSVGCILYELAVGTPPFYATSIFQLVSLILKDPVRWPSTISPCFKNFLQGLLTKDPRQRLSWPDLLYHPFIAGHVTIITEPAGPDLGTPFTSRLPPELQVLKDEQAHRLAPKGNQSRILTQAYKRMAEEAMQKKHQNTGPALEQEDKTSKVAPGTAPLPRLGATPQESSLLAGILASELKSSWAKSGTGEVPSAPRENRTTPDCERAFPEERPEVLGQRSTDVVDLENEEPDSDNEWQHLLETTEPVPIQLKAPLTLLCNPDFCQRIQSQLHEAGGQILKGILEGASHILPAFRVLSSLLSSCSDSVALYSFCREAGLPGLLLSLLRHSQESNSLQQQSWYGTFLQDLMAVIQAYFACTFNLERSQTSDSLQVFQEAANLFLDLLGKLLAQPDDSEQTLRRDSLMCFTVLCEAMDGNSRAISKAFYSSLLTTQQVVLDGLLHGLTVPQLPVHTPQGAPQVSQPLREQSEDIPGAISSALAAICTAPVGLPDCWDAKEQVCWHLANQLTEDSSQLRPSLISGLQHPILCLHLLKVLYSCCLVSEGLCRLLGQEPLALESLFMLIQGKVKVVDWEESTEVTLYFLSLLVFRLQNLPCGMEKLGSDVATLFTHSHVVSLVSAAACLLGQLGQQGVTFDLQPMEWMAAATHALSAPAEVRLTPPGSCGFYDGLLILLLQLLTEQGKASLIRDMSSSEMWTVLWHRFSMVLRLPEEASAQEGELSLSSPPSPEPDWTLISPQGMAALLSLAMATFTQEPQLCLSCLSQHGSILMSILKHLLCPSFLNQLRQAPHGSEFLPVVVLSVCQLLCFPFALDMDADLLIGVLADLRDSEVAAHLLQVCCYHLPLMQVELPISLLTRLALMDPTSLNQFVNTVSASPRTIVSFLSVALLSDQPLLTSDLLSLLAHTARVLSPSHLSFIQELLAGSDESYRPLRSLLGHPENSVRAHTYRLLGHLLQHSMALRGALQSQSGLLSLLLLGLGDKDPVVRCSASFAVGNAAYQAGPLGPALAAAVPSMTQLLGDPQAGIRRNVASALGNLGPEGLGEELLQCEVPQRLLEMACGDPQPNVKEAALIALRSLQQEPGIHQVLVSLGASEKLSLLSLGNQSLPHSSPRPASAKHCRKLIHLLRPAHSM

[4] = biological target: Proto-oncogene tyrosine-protein kinase Src (Homo sapiens) (UniProt P12931); assay: Inhibition of SRC assessed as residual activity at 1000 nM
Proto-oncogene tyrosine-protein kinase Src (Homo sapiens), sequence (P12931 2-536 limits assumed): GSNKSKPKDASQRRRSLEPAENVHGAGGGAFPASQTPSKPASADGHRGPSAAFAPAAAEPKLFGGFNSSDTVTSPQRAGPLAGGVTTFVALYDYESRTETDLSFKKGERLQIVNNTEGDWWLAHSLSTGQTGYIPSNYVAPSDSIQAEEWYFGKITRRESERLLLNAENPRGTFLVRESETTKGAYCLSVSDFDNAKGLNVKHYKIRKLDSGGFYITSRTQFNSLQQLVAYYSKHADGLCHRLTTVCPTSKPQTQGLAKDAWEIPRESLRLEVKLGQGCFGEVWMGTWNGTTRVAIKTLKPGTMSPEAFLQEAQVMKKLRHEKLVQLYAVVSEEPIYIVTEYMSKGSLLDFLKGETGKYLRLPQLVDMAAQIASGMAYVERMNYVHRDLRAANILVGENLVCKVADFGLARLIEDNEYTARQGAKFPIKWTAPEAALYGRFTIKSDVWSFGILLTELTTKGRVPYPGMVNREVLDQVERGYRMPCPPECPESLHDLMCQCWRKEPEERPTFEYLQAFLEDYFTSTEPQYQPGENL

[5] = biological target: T3, Cyclin-G-associated kinase (Homo sapiens) (UniProt O14976); assay: Inhibition of GAK assessed as residual activity at 1000 nM
T3 sequence (whole entry): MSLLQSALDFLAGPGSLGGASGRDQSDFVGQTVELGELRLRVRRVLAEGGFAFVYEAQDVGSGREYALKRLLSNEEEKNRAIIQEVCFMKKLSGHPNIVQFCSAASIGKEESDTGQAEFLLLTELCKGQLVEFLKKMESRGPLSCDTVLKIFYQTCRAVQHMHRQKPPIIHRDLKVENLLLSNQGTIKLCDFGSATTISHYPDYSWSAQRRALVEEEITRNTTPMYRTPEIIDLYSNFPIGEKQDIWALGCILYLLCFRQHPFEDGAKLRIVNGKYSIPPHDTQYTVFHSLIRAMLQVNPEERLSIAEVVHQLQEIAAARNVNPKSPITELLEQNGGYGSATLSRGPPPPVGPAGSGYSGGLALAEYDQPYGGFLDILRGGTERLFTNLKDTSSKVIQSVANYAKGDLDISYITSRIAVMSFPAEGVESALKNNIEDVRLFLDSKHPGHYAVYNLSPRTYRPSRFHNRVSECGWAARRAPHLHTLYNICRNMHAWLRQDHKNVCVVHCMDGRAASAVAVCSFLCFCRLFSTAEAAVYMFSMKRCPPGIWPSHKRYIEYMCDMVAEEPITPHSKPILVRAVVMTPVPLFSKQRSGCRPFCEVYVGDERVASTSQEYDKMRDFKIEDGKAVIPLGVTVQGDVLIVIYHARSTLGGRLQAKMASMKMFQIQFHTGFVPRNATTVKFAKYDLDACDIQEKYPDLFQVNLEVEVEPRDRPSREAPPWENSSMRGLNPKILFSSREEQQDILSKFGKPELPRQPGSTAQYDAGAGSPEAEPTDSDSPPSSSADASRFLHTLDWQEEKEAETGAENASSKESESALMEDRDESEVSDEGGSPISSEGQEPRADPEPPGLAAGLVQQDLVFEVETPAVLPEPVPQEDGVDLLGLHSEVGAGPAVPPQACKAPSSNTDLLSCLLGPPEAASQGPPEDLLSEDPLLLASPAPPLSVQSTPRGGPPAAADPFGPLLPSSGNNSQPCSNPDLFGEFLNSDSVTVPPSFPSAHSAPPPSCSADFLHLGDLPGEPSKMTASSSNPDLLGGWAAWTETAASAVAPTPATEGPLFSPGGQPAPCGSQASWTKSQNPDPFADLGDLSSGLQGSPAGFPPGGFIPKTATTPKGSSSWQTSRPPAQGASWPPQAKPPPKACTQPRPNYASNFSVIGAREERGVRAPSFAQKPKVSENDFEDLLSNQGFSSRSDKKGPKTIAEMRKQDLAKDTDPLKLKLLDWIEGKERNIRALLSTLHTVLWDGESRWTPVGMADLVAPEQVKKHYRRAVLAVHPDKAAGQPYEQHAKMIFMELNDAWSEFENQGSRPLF

[6] = biological target: Receptor-interacting serine/threonine-protein kinase 2 (Homo sapiens) (UniProt O43353); assay: Inhibition of RIPK2 assessed as residual activity at 1000 nM
Receptor-interacting serine/threonine-protein kinase 2 (Homo sapiens), sequence (O43353 whole entry): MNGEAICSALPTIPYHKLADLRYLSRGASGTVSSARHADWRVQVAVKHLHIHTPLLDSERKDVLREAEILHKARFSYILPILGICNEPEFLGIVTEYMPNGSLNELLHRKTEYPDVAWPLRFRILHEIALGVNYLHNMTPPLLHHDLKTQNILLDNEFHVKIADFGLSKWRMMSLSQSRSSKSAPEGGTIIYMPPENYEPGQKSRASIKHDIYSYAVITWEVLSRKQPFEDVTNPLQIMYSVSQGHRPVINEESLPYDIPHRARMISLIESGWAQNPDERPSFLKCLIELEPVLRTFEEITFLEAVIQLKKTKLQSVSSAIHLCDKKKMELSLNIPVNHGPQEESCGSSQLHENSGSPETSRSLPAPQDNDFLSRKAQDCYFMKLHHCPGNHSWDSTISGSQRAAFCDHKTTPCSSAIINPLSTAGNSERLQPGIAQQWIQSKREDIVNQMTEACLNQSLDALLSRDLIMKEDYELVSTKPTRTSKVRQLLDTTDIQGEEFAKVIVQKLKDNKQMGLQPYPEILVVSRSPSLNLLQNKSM

[7] = biological target: Mitogen-activated protein kinase 11 (Homo sapiens) (UniProt Q15759); assay: Inhibition of MAPK11 assessed as residual activity at 1000 nM
Mitogen-activated protein kinase 11 (Homo sapiens), sequence (Q15759 whole entry): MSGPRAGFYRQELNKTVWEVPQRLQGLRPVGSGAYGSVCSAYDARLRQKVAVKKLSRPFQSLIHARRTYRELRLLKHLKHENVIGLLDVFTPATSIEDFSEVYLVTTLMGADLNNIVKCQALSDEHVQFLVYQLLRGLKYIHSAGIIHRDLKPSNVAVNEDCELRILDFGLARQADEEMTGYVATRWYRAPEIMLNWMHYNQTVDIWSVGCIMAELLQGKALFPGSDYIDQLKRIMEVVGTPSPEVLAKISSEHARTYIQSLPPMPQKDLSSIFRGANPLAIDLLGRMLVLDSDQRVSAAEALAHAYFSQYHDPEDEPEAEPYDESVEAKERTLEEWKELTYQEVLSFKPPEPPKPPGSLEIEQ

[8] = biological target: T1, Mitogen-activated protein kinase 14; assay: Inhibition of MAPK14 assessed as residual activity at 1000 nM
[9] = biological target: TRAF2 and NCK-interacting protein kinase (Homo sapiens) (UniProt Q9UKE5); assay: Inhibition of KIAA0551 assessed as residual activity at 1000 nM
TRAF2 and NCK-interacting protein kinase (Homo sapiens), sequence (Q9UKE5 whole entry, looked up): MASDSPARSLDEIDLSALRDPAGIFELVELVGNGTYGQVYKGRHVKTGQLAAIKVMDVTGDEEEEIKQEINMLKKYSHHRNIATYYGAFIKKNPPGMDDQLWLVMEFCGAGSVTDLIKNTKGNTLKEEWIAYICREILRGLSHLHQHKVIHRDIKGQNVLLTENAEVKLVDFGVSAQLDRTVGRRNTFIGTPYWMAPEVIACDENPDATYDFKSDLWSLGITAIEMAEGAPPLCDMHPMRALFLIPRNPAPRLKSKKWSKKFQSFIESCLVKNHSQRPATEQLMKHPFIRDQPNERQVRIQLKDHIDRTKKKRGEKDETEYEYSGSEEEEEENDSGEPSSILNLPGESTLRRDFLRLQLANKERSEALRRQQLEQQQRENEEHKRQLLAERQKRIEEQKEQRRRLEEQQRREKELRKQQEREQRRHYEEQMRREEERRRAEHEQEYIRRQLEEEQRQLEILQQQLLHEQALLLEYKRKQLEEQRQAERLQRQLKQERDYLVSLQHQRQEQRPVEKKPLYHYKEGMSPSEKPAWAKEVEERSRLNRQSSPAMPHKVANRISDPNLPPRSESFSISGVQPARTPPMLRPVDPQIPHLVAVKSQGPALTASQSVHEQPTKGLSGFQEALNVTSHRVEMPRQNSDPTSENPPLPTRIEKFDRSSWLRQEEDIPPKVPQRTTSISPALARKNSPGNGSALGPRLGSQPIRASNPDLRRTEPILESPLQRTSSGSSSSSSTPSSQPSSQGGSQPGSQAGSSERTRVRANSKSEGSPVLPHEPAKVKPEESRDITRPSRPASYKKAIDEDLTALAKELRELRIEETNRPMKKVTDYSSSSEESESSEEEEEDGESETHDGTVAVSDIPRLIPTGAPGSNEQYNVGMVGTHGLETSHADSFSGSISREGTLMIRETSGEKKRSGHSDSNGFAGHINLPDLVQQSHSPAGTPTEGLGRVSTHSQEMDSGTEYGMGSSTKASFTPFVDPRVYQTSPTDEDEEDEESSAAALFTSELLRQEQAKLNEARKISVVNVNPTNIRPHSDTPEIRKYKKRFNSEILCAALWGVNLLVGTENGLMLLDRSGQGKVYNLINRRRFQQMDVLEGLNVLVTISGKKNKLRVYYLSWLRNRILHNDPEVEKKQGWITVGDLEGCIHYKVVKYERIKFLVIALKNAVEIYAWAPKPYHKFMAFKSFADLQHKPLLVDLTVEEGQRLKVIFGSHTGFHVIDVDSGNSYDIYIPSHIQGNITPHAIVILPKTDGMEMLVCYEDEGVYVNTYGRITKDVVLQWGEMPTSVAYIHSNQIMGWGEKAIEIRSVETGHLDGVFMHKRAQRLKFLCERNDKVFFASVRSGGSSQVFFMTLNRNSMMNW

[10] = biological target: Mitogen-activated protein kinase 9 (Homo sapiens) (UniProt P45984); assay: Inhibition of JNK2 assessed as residual activity at 1000 nM
Mitogen-activated protein kinase 9 (Homo sapiens), sequence (P45984 whole entry, looked up): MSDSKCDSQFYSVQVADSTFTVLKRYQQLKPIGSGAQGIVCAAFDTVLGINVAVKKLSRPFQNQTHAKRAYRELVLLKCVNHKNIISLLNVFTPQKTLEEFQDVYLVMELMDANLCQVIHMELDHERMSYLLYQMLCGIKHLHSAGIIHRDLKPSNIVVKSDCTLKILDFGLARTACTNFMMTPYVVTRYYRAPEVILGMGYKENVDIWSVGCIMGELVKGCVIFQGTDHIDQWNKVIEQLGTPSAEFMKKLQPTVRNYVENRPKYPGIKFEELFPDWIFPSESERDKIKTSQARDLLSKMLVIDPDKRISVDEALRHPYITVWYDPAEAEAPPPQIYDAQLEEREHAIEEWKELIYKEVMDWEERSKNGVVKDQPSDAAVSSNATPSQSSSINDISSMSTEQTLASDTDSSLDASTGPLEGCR

[11] = biological target: Mitogen-activated protein kinase 10 (Homo sapiens) (UniProt P53779); assay: Inhibition of JNK3 assessed as residual activity at 1000 nM
Mitogen-activated protein kinase 10 (Homo sapiens), sequence (P53779 whole entry): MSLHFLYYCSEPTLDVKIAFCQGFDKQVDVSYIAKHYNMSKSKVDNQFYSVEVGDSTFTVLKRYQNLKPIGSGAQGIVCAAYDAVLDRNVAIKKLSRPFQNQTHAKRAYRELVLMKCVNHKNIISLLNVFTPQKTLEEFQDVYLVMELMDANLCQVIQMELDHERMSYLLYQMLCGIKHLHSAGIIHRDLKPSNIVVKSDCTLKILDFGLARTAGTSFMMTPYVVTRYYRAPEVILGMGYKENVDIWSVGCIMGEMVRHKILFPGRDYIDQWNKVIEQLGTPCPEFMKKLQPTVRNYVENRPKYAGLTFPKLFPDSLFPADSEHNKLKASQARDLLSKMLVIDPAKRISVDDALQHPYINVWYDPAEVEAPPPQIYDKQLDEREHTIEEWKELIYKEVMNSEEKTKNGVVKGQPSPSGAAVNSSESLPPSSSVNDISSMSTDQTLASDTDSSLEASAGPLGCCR

[12] = biological target: Protein-tyrosine kinase 6 (Homo sapiens) (UniProt Q13882); assay: Inhibition of PTK6 assessed as residual activity at 1000 nM
Protein-tyrosine kinase 6 (Homo sapiens), sequence (Q13882 whole entry, looked up): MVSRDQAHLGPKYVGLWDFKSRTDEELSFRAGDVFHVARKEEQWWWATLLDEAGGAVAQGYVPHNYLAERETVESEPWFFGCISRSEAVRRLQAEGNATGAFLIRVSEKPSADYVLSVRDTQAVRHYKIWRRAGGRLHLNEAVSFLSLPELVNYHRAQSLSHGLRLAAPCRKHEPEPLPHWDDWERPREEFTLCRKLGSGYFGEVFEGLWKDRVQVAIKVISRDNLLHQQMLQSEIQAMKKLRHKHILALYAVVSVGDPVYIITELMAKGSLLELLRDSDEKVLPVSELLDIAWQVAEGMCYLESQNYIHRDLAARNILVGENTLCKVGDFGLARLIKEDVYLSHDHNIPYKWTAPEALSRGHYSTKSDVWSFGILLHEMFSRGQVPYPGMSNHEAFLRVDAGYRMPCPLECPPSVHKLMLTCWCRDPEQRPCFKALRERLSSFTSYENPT

[13] = biological target: T4, Mitogen-activated protein kinase 12 (Homo sapiens) (UniProt P53778); conditions: 1000 nM
T4 sequence (whole entry): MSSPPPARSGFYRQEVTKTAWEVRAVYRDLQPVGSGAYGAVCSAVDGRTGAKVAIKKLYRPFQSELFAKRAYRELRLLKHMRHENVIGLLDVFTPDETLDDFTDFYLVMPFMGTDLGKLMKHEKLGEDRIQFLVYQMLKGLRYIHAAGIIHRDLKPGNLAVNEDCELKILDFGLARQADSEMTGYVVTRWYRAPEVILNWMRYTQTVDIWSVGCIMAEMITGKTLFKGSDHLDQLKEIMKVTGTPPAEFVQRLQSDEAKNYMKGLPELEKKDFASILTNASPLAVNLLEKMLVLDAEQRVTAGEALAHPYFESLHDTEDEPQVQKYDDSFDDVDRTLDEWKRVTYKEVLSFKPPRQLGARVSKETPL

[14] = biological target: Mitogen-activated protein kinase 8 (Homo sapiens) (UniProt P45983); assay: Inhibition of JNK1 assessed as residual activity at 1000 nM
[15] = biological target: Tyrosine-protein kinase FRK (Homo sapiens) (UniProt P42685); assay: Inhibition of FRK assessed as residual activity at 1000 nM
Tyrosine-protein kinase FRK (Homo sapiens), sequence (P42685 whole entry): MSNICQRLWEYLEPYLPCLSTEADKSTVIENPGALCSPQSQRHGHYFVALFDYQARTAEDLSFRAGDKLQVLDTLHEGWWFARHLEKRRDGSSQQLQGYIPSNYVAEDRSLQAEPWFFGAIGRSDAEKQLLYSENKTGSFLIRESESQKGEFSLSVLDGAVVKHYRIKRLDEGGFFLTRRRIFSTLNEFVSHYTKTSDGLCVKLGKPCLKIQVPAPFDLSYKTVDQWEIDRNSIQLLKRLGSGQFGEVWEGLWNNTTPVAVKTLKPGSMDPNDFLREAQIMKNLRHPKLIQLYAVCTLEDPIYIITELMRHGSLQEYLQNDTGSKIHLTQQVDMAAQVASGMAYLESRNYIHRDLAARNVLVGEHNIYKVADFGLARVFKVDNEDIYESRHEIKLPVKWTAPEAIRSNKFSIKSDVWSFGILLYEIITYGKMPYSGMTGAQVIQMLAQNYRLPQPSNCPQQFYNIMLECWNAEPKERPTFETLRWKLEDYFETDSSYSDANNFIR

T1 sequence (Q16539 whole entry): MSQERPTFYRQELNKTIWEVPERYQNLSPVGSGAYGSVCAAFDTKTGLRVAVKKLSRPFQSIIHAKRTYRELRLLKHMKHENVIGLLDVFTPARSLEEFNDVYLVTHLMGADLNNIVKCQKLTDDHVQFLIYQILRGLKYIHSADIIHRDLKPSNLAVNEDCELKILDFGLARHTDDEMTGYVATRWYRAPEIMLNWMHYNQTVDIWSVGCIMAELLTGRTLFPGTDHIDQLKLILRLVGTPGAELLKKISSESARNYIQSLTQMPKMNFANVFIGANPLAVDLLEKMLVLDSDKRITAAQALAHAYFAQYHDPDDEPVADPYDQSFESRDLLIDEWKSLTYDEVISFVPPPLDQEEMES

SMILES	Ratio IC50 [1]	IC50 [2] [nM]	further results
Fc1ccc(-c2[nH]c(-c3ccccc3)nc2-c2ccnc3[nH]c4ccccc4c23)cc1	–	153	–
Oc1ccc(-c2nc(-c3ccnc4[nH]c(-c5ccccc5)cc34)c(-c3ccc(F)cc3)[nH]2)cc1	–	3	–
Fc1ccc(-c2nc(-c3ccccc3)[nH]c2-c2ncnc3[nH]cnc23)cc1	0.1	740	–
CS(=O)(=O)c1ccc(-c2nc(-c3ccc(F)cc3)c(-c3ccnc4[nH]c(-c5ccccc5)cc34)[nH]2)cc1	3.46	11	–
COc1cc(-c2nc(-c3ccc(F)cc3)c(-c3ccnc4[nH]c(-c5ccccc5)cc34)[nH]2)cc(OC)c1OC	0.12	–	–
Fc1ccc(-c2[nH]c(-c3ccccc3)nc2-c2ccncc2)cc1	0.33	–	–
C[S+]([O-])c1ccc(-c2nc(-c3ccc(F)cc3)c(-c3ccnc4[nH]c(-c5ccccc5)cc34)[nH]2)cc1 (stereo not given)	4.75	–	–
COc1cc(-c2nc(-c3ccnc4[nH]c(-c5ccccc5)cc34)c(-c3ccc(F)cc3)[nH]2)cc(OC)c1OC	–	290	–
COc1ccc(-c2nc(-c3ccc(F)cc3)c(-c3ccnc4[nH]c(-c5ccccc5)cc34)[nH]2)cc1	0.67	–	–
COc1ccc(-c2nc(-c3ccnc4[nH]c(-c5ccccc5)cc34)c(-c3ccc(F)cc3)[nH]2)cc1	–	70	–
Fc1ccc(-c2nc(-c3ccccc3)[nH]c2-c2ncnc3[nH]ccc23)cc1	0.03	2600	–
Oc1ccc(-c2nc(-c3ccc(F)cc3)c(-c3ccncc3)[nH]2)cc1	–	–	inhibition [3]: Active; inhibition [5]: Active; inhibition [10]: Active; inhibition [6]: Active; inhibition [7]: Active; inhibition [11]: Active; inhibition [12]: Active; inhibition [8]: Active; inhibition [13]: Active; inhibition [14]: Active; inhibition [9]: Active; inhibition [15]: Active
COCn1c(-c2ccccc2)nc(-c2ccc(F)cc2)c1-c1ncnc2[nH]cnc12	0.01	2990	–
CSc1ccc(-c2nc(-c3ccc(F)cc3)c(-c3ccnc4[nH]c(-c5ccccc5)cc34)[nH]2)cc1	0.97	–	–
Fc1ccc(-c2[nH]c(-c3ccccc3)nc2-c2ccnc3[nH]c(-c4ccccc4)cc23)cc1	–	16	–
C[S+]([O-])c1ccc(-c2nc(-c3ccnc4[nH]c(-c5ccccc5)cc34)c(-c3ccc(F)cc3)[nH]2)cc1 (stereo not given)	–	8	–
CSc1ccc(-c2nc(-c3ccnc4[nH]c(-c5ccccc5)cc34)c(-c3ccc(F)cc3)[nH]2)cc1	–	39	–
COCn1c(-c2ccccc2)nc(-c2ccc(F)cc2)c1-c1ccnc2[nH]ccc12	0.18	451	–

Further lines, with some results ahead:

Ratio IC50 [1]	IC50 [2] [nM]	SMILES	further results
2.07	–	Fc1ccc(-c2nc(-c3ccccc3)[nH]c2-c2ccnc3[nH]c(C4CCCCC4)cc23)cc1	–
2.38	–	Fc1ccc(-c2nc(-c3ccccc3)[nH]c2-c2ccnc3[nH]c(-c4ccccc4)cc23)cc1	–
0.47	–	Fc1ccc(-c2nc(-c3ccccc3)[nH]c2-c2ccnc3[nH]ccc23)cc1	–
0.55	–	Fc1ccc(-c2nc(-c3ccccc3)[nH]c2-c2ccnc3[nH]c4ccccc4c23)cc1	–
–	108	Fc1ccc(-c2[nH]c(-c3ccccc3)nc2-c2ccnc3[nH]ccc23)cc1	–
19.7	–	Oc1ccc(-c2nc(-c3ccc(F)cc3)c(-c3ccnc4[nH]c(-c5ccccc5)cc34)[nH]2)cc1	Activity [3]: 4.8%; Activity [4]: 28%; Activity [5]: 7.7%; Activity [6]: 3.2%; Activity [7]: 2.5%; Activity [8]: 8.9%; Activity [9]: 17%
–	15	Fc1ccc(-c2[nH]c(-c3ccccc3)nc2-c2ccnc3[nH]c(C4CCCCC4)cc23)cc1	–
0.07	345	Fc1ccc(-c2nc(-c3ccccc3)[nH]c2-c2ccnc3[nH]c(Cc4ccccc4)cc23)cc1	–
